NF-kB neuron act = compounds increasing NF-kB expression in human neuronal cells. AID 1239. 190,000 tested, 1.6% active. fold change at 12.5 µM. NF-kB reporter expression; active compounds read high; in the data active = fold change above about 3.3
Wee1 stabilizer = blocks degradation of human Wee1 kinase; 220,000 tested, 1.2% active; AID 1321; reporter increase, % at 5 µM; HeLa Luc-Wee1K328M stability, luciferase luminescence; 100% = proteasome inhibitor MG132 effect; P30291;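 active = activation above the mean of all tested compounds plus 3 SD, set per screening run, cut at about 8.8% in these data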;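 also: cells exposed to compound for 20 h before luminescence read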
Target sequence (P30291 whole entry K328M): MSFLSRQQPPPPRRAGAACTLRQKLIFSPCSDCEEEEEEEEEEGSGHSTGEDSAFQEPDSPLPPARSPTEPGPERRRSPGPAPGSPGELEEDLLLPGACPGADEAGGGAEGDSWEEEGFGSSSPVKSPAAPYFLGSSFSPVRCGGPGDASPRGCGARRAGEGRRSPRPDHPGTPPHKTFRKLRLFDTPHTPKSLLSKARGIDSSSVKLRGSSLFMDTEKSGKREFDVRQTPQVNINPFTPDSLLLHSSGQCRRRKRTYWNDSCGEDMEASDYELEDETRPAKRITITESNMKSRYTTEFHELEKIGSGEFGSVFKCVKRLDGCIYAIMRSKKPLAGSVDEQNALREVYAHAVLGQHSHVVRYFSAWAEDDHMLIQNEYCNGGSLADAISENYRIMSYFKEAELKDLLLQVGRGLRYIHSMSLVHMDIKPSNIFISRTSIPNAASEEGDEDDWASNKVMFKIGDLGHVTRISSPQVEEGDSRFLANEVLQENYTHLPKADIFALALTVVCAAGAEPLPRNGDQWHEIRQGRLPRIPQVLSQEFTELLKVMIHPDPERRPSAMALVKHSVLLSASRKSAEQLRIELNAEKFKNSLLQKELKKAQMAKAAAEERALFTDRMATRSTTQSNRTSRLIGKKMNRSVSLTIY
STAT1 act = increases IFN-gamma driven STAT1 reporter signal; NIH 3T3 STAT1-luciferase reporter, luminescence; 100% = IFN-gamma alone, no compound; activation (% of control), % at 5.5 µM; 200,000 tested, 2.6% active;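 active = activation above the screen-wide mean activation plus 3 SD, cut at about 130% in these data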
p97 inhibitor = inhibitors of human p97 ATPase | AID 1481 | 220,000 tested, 0.42% active | recombinant p97 ATPase, Kinase-Glo ATP luminescence, 3 h | P55072 | inhibition, % at 8 µM; in the data active = inhibition above about 15%
APP 5'UTR act = activates APP 5'UTR luciferase reporter; 190,000 tested, 1% active; activation, % at 2 µM; AID 1276; SH-SY5Y APP 5'UTR luciferase reporter, luminescence; zero percent = DMSO vehicle wells;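 active = activation above a set limit, based on mean plus 3 SD of controls, cut at about 140% in these data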
Mdm2 ligase inh = blocks human Mdm2 ubiquitin ligase activity | cell-based MDM2 ubiquitination luciferase reporter, 2 h; 0 = plate control, 100 = twice control, blank-subtracted | signal enhancement, % at 5 µM | 210,000 tested, 0.11% active | AID 1230;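 active = signal enhancement of 30% or more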;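 also: luminescence tracks abundance of the self-degrading MDM2-luciferase fusion protein; higher signal means inhibition of MDM2 E3 ligase activity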
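Assay system: stable mammalian line carrying autodegrading MDM2–luciferase fusion reporter; Input: 2000 cells in each well; Compound dosing: single-point 5 µM; Schedule: 2 h compound exposure at 37 °C; Signal: SteadyLite luciferase luminescence after 15 min room-temperature reagent incubation; Evaluation: % luminescence enhancement versus blank-corrected plate control mean; Benchmarks: plate controls and plate blanks.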
A number is an active result; n = inactive; x = not tested or not shown. Compounds with a hit are over-represented: about 4.6% of the library has one in this group of screens.

SMILES	NF-kB neuron act	Wee1 stabilizer	STAT1 act	p97 inhibitor	APP 5'UTR act	Mdm2 ligase inh
COc1ccc(OCc2cccc(C(=O)O)c2)cc1	8.61	x	x	x	x	n
Cc1ccc(Nc2nc3ccccc3c(=O)s2)cc1C	n	10.0	n	n	n	n
COc1ccc(-c2nc(-c3ccc(Br)o3)no2)cc1	6.7	n	n	n	n	n
COc1ccccc1-c1ccc(Nc2cccc(C(C)=O)c2)nn1	n	n	n	n	n	n
Cc1ccc(C(=O)Nc2ccc3c(c2)OCO3)o1	n	n	n	n	n	n
CC(=O)c1ccc2c3c(cccc13)C(=O)N(CCc1ccccc1)C2=O	n	n	132	n	n	n
CCOc1ccc(NC(=O)c2ccc(NC(=O)COC(=O)Cc3ccc(OC)cc3)cc2)cc1	n	n	136	n	n	n
CC(C)=CCN1CCNC(=O)C1CC(=O)NCc1nc(C)c(C)s1 (stereo not drawn)	n	n	n	n	n	n
O=C(CCl)Nc1ccc(N2CCCCCC2)cc1	n	n	n	n	n	n
COc1ccc(-c2csc(NC3=NCCCCC3)n2)cc1	n	n	n	n	n	n
O=C(Nc1nc2c(s1)CN(Cc1ccccc1)CC2)c1cccc(S(=O)(=O)N2CCc3ccccc32)c1	n	12	n	n	n	n
CCOC(=O)c1nnn(-c2nonc2N)c1-c1ccc(Br)cc1	n	9.5	n	n	n	n
C#CCOCCOCCOCCNc1nc(N2CCN(C(=O)C([C@@H](C)CC)n3cc(C(N)Cc4ccc(O)cc4)nn3)CC2)nc(N2CCN(C(=O)[C@H](CCC(=O)O)n3cc(C(N)CC(C)C)nn3)CC2)n1 (stereo partly drawn)	n	n	n	n	n	x
Cc1[nH][nH]c(=O)c1C(c1ccc(-c2ccc(Cl)cc2Cl)o1)c1c(C)[nH][nH]c1=O	n	n	n	20.2	n	n
Cc1ccc(C(=O)NC2CCc3ccccc3C2=O)cc1 (stereo not drawn)	3.9	n	141	n	156	n
CCCS/C(N)=N/N=C/c1ccccc1O	3.3	n	n	n	n	n
O=C(NCc1csc(-c2cccs2)n1)C1CCC1	x	n	x	n	x	n
Cc1ccc(NC(=O)COc2ccc(Br)cn2)cc1	x	n	x	n	x	n
COc1ccc(CSC2=CS(=O)(=O)c3ccccc3N2)cc1	n	9.7	n	n	n	n
NS(=O)(=O)c1ccc2nc(NC(=O)c3ccc(Br)o3)sc2c1	n	n	129	n	n	n
COc1cccc(NC(=S)N(CCN(C)C)Cc2cccs2)c1	5.8	n	n	n	n	n
Cc1ccc(NC(=O)Nc2ccc3c(c2)nc(C)n3C)cc1	6.5	n	132	n	n	n
CC1(C)CC(=O)c2cnc(NC3CC3)nc2C1	n	n	n	n	n	n
CCOc1oc(-c2ccc(OC)cc2)nc1C(F)(F)F	n	n	n	n	n	n
O=S(=O)(c1ccccc1)N1CCCC1c1cccs1 (stereo not drawn)	x	10.2	x	n	x	n
SMILES	NF-kB neuron act	Wee1 stabilizer	STAT1 act	p97 inhibitor	APP 5'UTR act	Mdm2 ligase inh
CCOc1ccc(S(=O)(=O)NN2Cc3ccccc3C2=N)cc1	n	n	n	n	n	n
CN(C)/C=C/c1oc2ccc(O)cc2c1[N+](=O)[O-]	n	n	n	n	n	n
CN(C)c1ccc(NC(=O)CC(NCc2ccccn2)C(=O)O)cc1 (stereo not drawn)	n	n	n	n	n	n
CCOC(=O)c1cnc(SCc2ccc(C)cc2)nc1N	n	n	140.1	n	n	n
COc1ccc(CN2CCCC(CNC(=O)c3ccc(F)cc3)C2)c(C)c1C (stereo not drawn)	n	n	n	n	n	n
Cc1cccc(C2c3[nH]c4ccccc4c3CCN2C(=O)c2cc(CC(C)C)[nH]c(=O)n2)n1 (stereo not drawn)	n	n	n	n	n	n
O=C1NN(c2ccccc2)C(=O)/C1=C/c1coc2ccccc2c1=O	n	n	146.3	n	n	n
Cc1ccc(Nc2ncccc2C(N)=O)cc1[N+](=O)[O-]	n	n	141.3	n	n	n
C=CCS/C(N)=N\N=C\c1c(O)ccc2ccccc12	x	n	x	n	x	n
Cc1cccc(-n2ncc3c(NCCCO)ncnc32)c1	n	n	140.6	n	135.4	n
CCN(CC)C(=S)SC1=CCS(=O)(=O)C1	n	10	n	n	n	n
CC(=O)Nc1cccc(/C(C)=N/NC(=O)c2cccs2)c1	n	n	140.2	n	n	n
COc1ccc(C(C(=O)NCC2CCCO2)N(C(=O)CNC(=O)c2cccs2)c2ccc(C(C)=O)cc2)cc1OC (stereo not drawn)	n	n	n	n	n	n
Cc1ccc(OC(=O)Nc2ccccc2)cc1	n	n	144	n	n	n
COCCOC(=O)c1[nH]c2c(c1C)C(=O)CC(c1ccco1)C2 (stereo not drawn)	n	n	n	n	n	n
COc1ccc(OC)c(/C=C/C(=O)OCC(=O)c2c(N)n(C)c(=O)n(C)c2=O)c1	n	n	n	n	n	n
Cc1ccc(C(=O)c2ccccc2C(=O)OCC(=O)NCC2CCCO2)cc1 (stereo not drawn)	n	n	n	n	n	n
C/C(=N\OC(=O)NC(C)C)c1sc(-c2ccc(Cl)cc2)nc1C	5.8	n	n	n	n	n
O=S(=O)(Nc1nc2ccccc2nc1NCc1ccco1)c1ccc(F)cc1	x	n	x	n	x	n
CNS(=O)(=O)c1cccc(C(=O)Nc2cccnc2)c1	n	11	n	n	n	n
O=[N+]([O-])c1ccc2nc(-c3ccccc3)[nH]c2c1	n	n	141	n	n	n
CC(=O)c1cnc(-c2cccc(Cl)c2)s1	n	n	n	n	n	n
CCOC(=O)c1c(CC(C)C)csc1NC(C)=O	n	n	n	n	n	n
COCCNC(=O)C(=O)NNC(=O)CCc1ccccc1	n	n	n	n	n	n
Cc1ccc(SC(=O)c2c([N+](=O)[O-])c(C)nn2C)cc1	x	n	x	n	x	n
SMILES	NF-kB neuron act	Wee1 stabilizer	STAT1 act	p97 inhibitor	APP 5'UTR act	Mdm2 ligase inh
CCN(CC)c1ccc(/C=N/NC(=O)c2ccccn2)cc1	x	9.5	x	n	x	n
CC(=O)Nc1ccccc1C(=O)C(=O)Nc1cccc(C(=O)N2CC(C)CC(C)C2)c1 (stereo not drawn)	n	n	n	n	n	n
CCCCN(C)C(=O)c1nc2ccccn2c1CN1CCN(C(=O)c2cccs2)CC1	n	n	n	n	n	n
CC(C)NC(=O)c1cc(-c2cccs2)on1	4	n	n	n	n	n
COc1cc2ccccc2cc1C(=O)NC(=S)Nc1cccc(C(=O)O)c1C	x	n	x	n	x	n
Cc1ccccc1Nc1nc2ccccc2s1	5.6	n	143	n	n	n
CN(C)c1ccc(/C=N/n2ncc3ccccc32)cc1	n	n	150	n	355	n
O=C(N/N=C/C=C/c1ccccc1[N+](=O)[O-])c1ccncc1	x	n	x	n	x	n
Cc1ccc(S(=O)(=O)N2CCOCC2)cc1NC(=O)CN(C)C1CCS(=O)(=O)C1 (stereo not drawn)	x	9.0	x	n	x	x
CN=c1scc(-c2ccccc2Br)n1/N=C/c1ccc[nH]1	n	n	n	n	174	n
O=C(Nc1ccc2c(c1)OCCO2)c1ccc2nccnc2c1	x	n	n	n	165.3	x
